Converted amounts (≈) assume the structure as drawn. The source made the active and inactive calls. No cut-off for these calls is given here.
Tests used:
Bacillus subtilis [1] = assay: Induction of recA promoter in Bacillus subtilis YB3001 using 4-methylumbelliferyl beta D-galactopyranoside as substrate incubated for 3 hrs prior to substrate addition measured after 1 hr by beta galactosidase reporter gene assay relative to control; format: functional
Method in brief: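 recA–β-galactosidase reporter in B. subtilis YB3001. Twofold compound dilutions in lysogeny broth were inoculated with mid-exponential cells and incubated 3 h at 37 °C, then frozen at −20 °C overnight. Cells were lysed with lysozyme (30 min, 37 °C) and Triton X-100. MUG was added and incubated 1 h at 25 °C. Fluorescence read at ex 360/em 450 nm.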

Escherichia coli [2] = assay: Antibacterial activity against ciprofloxacin-resistant Escherichia coli WT-3-1 MB2 assessed as growth inhibition by CLSI broth microdilution method; format: functional
Method in brief: (§1)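 MICs determined by CLSI broth microdilution in Mueller–Hinton broth. Inoculum was prepared by direct colony suspension, at 5 × 10^5 CFU/mL.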

Enterococcus faecalis = assay: Antibacterial activity against clarithromycin, erythromycin, moxifloxacin, telithromycin, vancomycin-resistant Enterococcus faecalis UW 2689 assessed as growth inhibition by CLSI broth microdilution method; format: functional; method in brief: as §1
Streptococcus agalactiae = assay: Antibacterial activity against doxycycline-intermediate Streptococcus agalactiae 013761 assessed as growth inhibition by CLSI broth microdilution method; format: functional
Bacillus subtilis [3] = assay: Antibacterial activity against Bacillus subtilis subsp. subtilis str. 168 trpC2 assessed as growth inhibition measured at 5 mins interval over 20 hrs by spectrophotometric analysis relative to control; format: functional, organism-based
Method in brief: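 B. subtilis 168 trpC2 was grown in lysogeny broth, shaken, at 37 °C. Dilution and inoculum were as for broth microdilution. OD600 was read every 5 min over 20 h in untreated versus treated cultures.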

Staphylococcus aureus [4] = assay: Antibacterial activity against amoxicillin, chloramphenicol, ciprofloxacin, clindamycin, erythromycin, fosmidomycin, gentamycin, kanamycin, nitrofurantoin, telithromycin, methicillin-resistant Staphylococcus aureus 25697 assessed as growth inhibition by CLSI broth microdilution method; format: functional; method in brief: as §1
Bacillus subtilis [5] = assay: Induction of yorB promoter in Bacillus subtilis IS34 after 3 hrs at 0.01 to 100 ug/ml by luciferase reporter gene assay; format: functional
Method in brief: (§2)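 Promoter–firefly luciferase fusions were built in B. subtilis IS34. Luminescence was read in a plate reader and expressed as percent of the untreated control. One representative experiment.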

Staphylococcus aureus [6] = assay: Antibacterial activity against ceftazidime, clarithromycin, ciprofloxacin, clindamycin, doxycycline, erythromycin, methicillin, moxifloxacin, kanamycin, telithromycin, rifampicin, methicillin-resistant, vancomycin-intermediate Staphylococcus aureus subsp. aureus Mu50 assessed as growth inhibition by CLSI broth microdilution method; format: functional; method in brief: as §1
Bacillus subtilis [7] = assay: Induction of yorB promoter in Bacillus subtilis IS34 after 3 hrs by luciferase reporter gene assay relative to control; format: functional; method in brief: as §2
Bacillus subtilis [8] = assay: Induction of bmrC promoter in Bacillus subtilis IS34 promoter at 64 ug/mL after 3 hrs by luciferase reporter gene assay; format: functional, organism-based; method in brief: as §2
Bacillus subtilis [9] = assay: Induction of helD promoter in Bacillus subtilis IS34 at 64 ug/mL after 3 hrs by luciferase reporter gene assay; format: functional, organism-based; method in brief: as §2
Streptococcus pneumoniae = assay: Antibacterial activity against Streptococcus pneumoniae ATCC 49619 assessed as growth inhibition by CLSI broth microdilution method; format: functional
Streptococcus pyogenes = assay: Antibacterial activity against doxycycline-intermediate Streptococcus pyogenes 014327 assessed as growth inhibition by CLSI broth microdilution method; format: functional
THP-1 = assay: Cytotoxicity against human THP1 cells assessed as growth inhibition after 48 hrs by Alamar blue assay; format: cell-based; settings: THP-1, 48 h
Method in brief: (§3)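 THP-1 cells were kept in RPMI-1640 with 10% FCS. BALB/3T3 cells were kept in DMEM with 10% FCS. Cells were plated at 10^4 per well without antibiotics and exposed to 0.016−32 μg/mL (final, 0.32% DMSO) for 48 h at 37 °C, 5% CO2. AlamarBlue was added for 24 h more. Fluorescence (ex 560/em 600 nm) was expressed relative to untreated cells.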

BALB/3T3 = assay: Cytotoxicity against mouse BALB/3T3 cells assessed as growth inhibition after 48 hrs by Alamar blue assay; format: cell-based; settings: BALB/3T3, 48 h; method in brief: as §3
Staphylococcus aureus [10] = assay: Antibacterial activity against Staphylococcus aureus ATCC 29213 assessed as growth inhibition by CLSI broth microdilution method; format: functional; method in brief: as §1
Staphylococcus aureus [11] = assay: Antibacterial activity against Staphylococcus aureus subsp. aureus Mu50 assessed as growth inhibition measured at 5 mins interval over 20 hrs by spectrophotometric analysis relative to control; format: functional
Method in brief: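 S. aureus Mu50 was grown in Mueller−Hinton broth at 37 °C with shaking between reads. Dilution and inoculum were as for broth microdilution, with compound at 0.031–64 μg/mL. OD600 was read at 5 min intervals over 20 h against an untreated control. Run in triplicate.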

Enterococcus faecium = assay: Antibacterial activity against clarithromycin, erythromycin, telithromycin, vancomycin-resistant Enterococcus faecium 6011 assessed as growth inhibition by CLSI broth microdilution method; format: functional; method in brief: as §1
Bacillus subtilis [12] = assay: Induction of liaI promoter in Bacillus subtilis IS34 promoter at 64 ug/mL after 3 hrs by luciferase reporter gene assay; format: functional, organism-based; method in brief: as §2
Pseudomonas aeruginosa = assay: Antibacterial activity against ceftazidime, ciprofloxacin, cefepime, gentamycin, imipenem, meropenem, piperacillin/tazobactam-resistant Pseudomonas aeruginosa 63230 assessed as growth inhibition by CLSI broth microdilution method; format: functional; method in brief: as §1
Bacillus subtilis [13] = assay: Antibacterial activity against Bacillus subtilis subsp. subtilis str. 168 trpC2 assessed as growth inhibition by CLSI broth microdilution method; format: functional
Escherichia coli [14] = assay: Antibacterial activity against Escherichia coli ATCC 25922 assessed as growth inhibition by CLSI broth microdilution method; format: functional
Klebsiella pneumoniae = assay: Antibacterial activity against doxycycline, kanamycin-resistant Klebsiella pneumoniae ATCC 27799 assessed as growth inhibition by CLSI broth microdilution method; format: functional; method in brief: as §1
Staphylococcus aureus [15] = assay: Antibacterial activity against amoxicillin, chloramphenicol, ciprofloxacin, clindamycin, erythromycin, fosmidomycin, gentamycin, kanamycin, nitrofurantoin, telithromycin, methicillin-resistant Staphylococcus aureus 25697 assessed as concentration required for partial growth inhibition by CLSI broth microdilution method; format: functional
Bacillus subtilis [16] = assay: Induction of yorB promoter in Bacillus subtilis IS34 after 3 hrs at 0.001 to 10 ug/ml by luciferase reporter gene assay; format: functional; method in brief: as §2
Bacillus subtilis [17] = assay: Antibacterial activity against Bacillus subtilis subsp. subtilis str. 168 trpC2 assessed as induction of SOS response-mediated DNA degradation at 0.125 ug/mL after 120 mins by DAPI staining-based fluorescence microscopic analysis; format: functional, organism-based
Method in brief: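 B. subtilis 168 trpC2 was grown in lysogeny broth to OD600 0.1−0.3, then treated in plates at 37 °C with shaking. Aliquots were taken 30−180 min after addition and stained 60 s with DAPI (1 μg/mL stock). Cells were immobilized on 1% agarose slides and imaged by phase contrast and fluorescence. Performed twice.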

Staphylococcus aureus [18] = assay: Antibacterial activity against ceftazidime, clarithromycin, ciprofloxacin, clindamycin, doxycycline, erythromycin, methicillin, moxifloxacin, kanamycin, telithromycin, rifampicin, methicillin-resistant, vancomycin-intermediate Staphylococcus aureus subsp. aureus Mu50 assessed as concentration required for partial growth inhibition by CLSI broth microdilution method; format: functional
Staphylococcus aureus [19] = assay: Antibacterial activity against Staphylococcus aureus ATCC 29213 assessed as concentration required for partial growth inhibition by CLSI broth microdilution method; format: functional
Bacillus subtilis [20] = assay: Antibacterial activity against Bacillus subtilis subsp. subtilis str. 168 trpC2 assessed as concentration required for partial growth inhibition by CLSI broth microdilution method; format: functional

| SMILES | Activity (Bacillus subtilis [1]) | MIC (Escherichia coli [2]) [µg/mL] | MIC (Enterococcus faecalis) [µg/mL] | MIC (Streptococcus agalactiae) [µg/mL] | growth inhibition (GI) (Bacillus subtilis [3]) | MIC (Staphylococcus aureus [4]) [µg/mL] | MIC (Staphylococcus aureus [6]) [µg/mL] | Activity (Bacillus subtilis [8]) | Activity (Bacillus subtilis [9]) | MIC (Streptococcus pneumoniae) [µg/mL] | MIC (Streptococcus pyogenes) [µg/mL] | IC50 (THP-1) [µg/mL] | IC50 (BALB/3T3) [µg/mL] | MIC (Staphylococcus aureus [10]) [µg/mL] | MIC (Enterococcus faecium) [µg/mL] | Activity (Bacillus subtilis [12]) | MIC (Pseudomonas aeruginosa) [µg/mL] | MIC (Bacillus subtilis [13]) [µg/mL] | MIC (Escherichia coli [14]) [µg/mL] | MIC (Klebsiella pneumoniae) [µg/mL] | further results |
| --- | --- | --- | --- | --- | --- | --- | --- | --- | --- | --- | --- | --- | --- | --- | --- | --- | --- | --- | --- | --- | --- |
| CO[C@@]12[C@H](COC(N)=O)C3=C(C(=O)C(C)=C(N)C3=O)N1C[C@@H]1N[C@@H]12 | Active | – | – | – | – | – | – | – | – | – | – | – | – | – | – | – | – | – | – | – | – |
| CC1(O)CC(=O)c2c(cc3cc(O)c(-c4c(O)cc5cc6c(c(O)c5c4O)C(=O)CC(C)(O)C6)c(O)c3c2O)C1 (single isomer, unassigned; atropisomer) [FLAVOMANNIN A] | – | > 64 | > 64 | > 64 | Active | 8 (≈ 14.6 µM) | 16 (≈ 29.3 µM) | inactive | inactive | > 64 | > 64 | > 32 | > 32 | 16 (≈ 29.3 µM) | > 64 | inactive | > 64 | > 64 | > 64 | > 64 | fold change (FC) (Bacillus subtilis [1]): <2; Activity (Bacillus subtilis [5]): inactive; Activity (Bacillus subtilis [7]): Active; growth inhibition (GI) (Staphylococcus aureus [11]): Dose-dependent effect |
| COc1cc2cc3c(c(O)c2c(O)c1-c1c(O)cc2cc4c(c(O)c2c1O)C(=O)CC(C)(O)C4)C(=O)CC(C)(O)C3 (single isomer, unassigned; atropisomer) [FLAVOMANNIN C] | – | > 64 | 32 (≈ 57.1 µM) | > 64 | Active | 32 (≈ 57.1 µM) | 16 (≈ 28.5 µM) | inactive | inactive | > 64 | > 64 | > 32 | > 32 | 64 (≈ 114 µM) | > 64 | inactive | > 64 | > 64 | > 64 | > 64 | Activity (Bacillus subtilis [5]): inactive; growth inhibition (GI) (Staphylococcus aureus [11]): Dose-dependent effect |
| COc1cc2cc3c(c(O)c2c(O)c1-c1c(O)cc2c(O)c4c(cc2c1O)CC(C)(O)CC4=O)C(=O)CC(C)(O)C3 (single isomer, unassigned; atropisomer) [FLAVOMANNIN D] | Active | > 64 | 32 (≈ 57.1 µM) | > 64 | Active | 8 (≈ 14.3 µM) | 8 (≈ 14.3 µM) | inactive | inactive | 64 (≈ 114 µM) | 64 (≈ 114 µM) | > 32 | > 32 | 8 (≈ 14.3 µM) | > 64 | inactive | > 64 | 64 (≈ 114 µM) | > 64 | > 64 | concentration giving maximal yorB promoter induction (Bacillus subtilis [5]): 2 µg/mL; growth inhibition (GI) (Staphylococcus aureus [11]): Dose-dependent effect |
| Cc1cc(O)c2c(c1)C(=O)c1cc(O)c(-c3c(O)cc4c(O)c5c(cc4c3O)CC(C)(O)CC5=O)c(O)c1C2=O (single isomer, unassigned; atropisomer) [Talaromannin B] | Active | > 64 | 64 (≈ 118 µM) | 64 (≈ 118 µM) | Active | 16 (≈ 29.5 µM) | 8 (≈ 14.7 µM) | inactive | inactive | 32 (≈ 59 µM) | 32 (≈ 59 µM) | > 32 | > 32 | 16 (≈ 29.5 µM) | > 64 | inactive | > 64 | > 64 | > 64 | > 64 | concentration giving maximal yorB promoter induction (Bacillus subtilis [5]): 8 µg/mL; Activity (Bacillus subtilis [7]): Active; MIC (Staphylococcus aureus [15]): 8 µg/mL (≈ 14.7 µM); growth inhibition (GI) (Staphylococcus aureus [11]): Dose-dependent effect |
| O=C(O)c1cn(C2CC2)c2cc(N3CCNCC3)c(F)cc2c1=O [CIPROFLOXACIN] | Active | – | – | – | – | – | – | – | – | – | – | – | – | – | – | – | – | – | – | – | fold change (FC) (Bacillus subtilis [16]): 20; Activity (Bacillus subtilis [17]): Active |
| Cc1cc(O)c2c(c1)C(=O)c1cc(O)cc(O)c1C2=O [EMODIN] | inactive | > 64 | 16 (≈ 59.2 µM) | > 64 | – | 2 (≈ 7.4 µM) | 4 (≈ 14.8 µM) | inactive | inactive | 1 (≈ 3.7 µM) | > 64 | 32 (≈ 118 µM) | 32 (≈ 118 µM) | 4 (≈ 14.8 µM) | > 64 | inactive | > 64 | 16 (≈ 59.2 µM) | > 64 | > 64 | MIC (Staphylococcus aureus [18]): 2 µg/mL (≈ 7.4 µM); Activity (Bacillus subtilis [5]): inactive; MIC (Staphylococcus aureus [19]): 2 µg/mL (≈ 7.4 µM); MIC (Bacillus subtilis [20]): 8 µg/mL (≈ 29.6 µM) |

Source: ChEMBL document CHEMBL2331253, “Atropisomeric dihydroanthracenones as inhibitors of multiresistant Staphylococcus aureus” (J Med Chem, 2013)
